# Data from PubChem BioAssay.
# The source made the active and inactive calls. Unless noted, no stated cut-off is given here; in the data, active means inhibition above about 30%; inactive means the rest.
# Legend:
# [1] = reducers of endogenous Her2 protein level, primary screen, SKBR3 breast tumor cells, AlphaScreen, ATP viability (AID 461;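 active means Her2 level under about 52% in both replicate screens, with viability over 70% of control, limit read from the data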;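 on Her2 level: lower value means less Her2 protein in the cells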;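 on viability: percent of carrier control wells set as 100% viability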); details: 18-24 h, measured here: SKBR3 viability, ATP luminescence, at 10 µM
# [2] = target: Receptor tyrosine-protein kinase erbB-2 (Homo sapiens) (UniProt P04626); assay: as above; details: 18-24 h, at 10 µM, stronger effect = lower value
# [3] = SK-BR-3 cell growth inhibitors, pilot screen, 24 h, human (AID 572;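 active means viability at or below 10% of carrier control in both of two separate runs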;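 further: compound exposure lasted between 18 and 24 h rather than exactly 24 h; 100% = carrier-treated control wells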); details: SK-BR-3 viability, CellTiter-Glo luminescence, at 10 µM, stronger effect = lower value
# [4] = HUVEC growth inhibition – cell-based, human, primary screen (AID 575;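 active means viability at or below 30% in both replicate assays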;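 further: 100% = median of untreated cell wells with 0.1% DMSO on each plate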); details: HUVEC proliferation, CellTiter-Glo luminescence, 72 h; at 10 µM; stronger effect = lower value
# Method in brief: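 material = primary HUVEC, no more than 12 passages | input = 1250 cells per well | controls = vehicle and MePR control wells | measured by = CTG luminescence | times = 72 h compound incubation | format = collagen-coated 384-well format | read-out = % viability vs DMSO wells | doses = single 10 µM dose, 0.1% DMSO, from 5x medium stock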
# [5] = growth inhibitors of H69AR lung tumor, primary screen, human, duplicate replicates (AID 580;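 active means viability at or under a set limit in both replicates, limit being median viability minus 3 SD, cut at about 48% in these data, passing the limit was not always enough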;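 further: 100% = mean luminescence of untreated wells and 0% = no signal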); details: H69AR lung tumor cells viability, ATP luminescence, 72 h; at 10 µM; stronger effect = lower value
# [6] = reversal of MRP1-mediated doxorubicin resistance, pilot screen, H69AR cells, doxorubicin co-treatment (AID 601;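 active means viability loss from added drug above about 55%, and viability with drug at most 40%, in both replicates, limit read from the data, passing the limit was not always enough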); details: CellTiter-Glo, 72 h, at 10 µM; for differential viability (reversal): stronger effect = higher value
# [7] = 384-well plate pilot, post-Golgi transport modulator project, inhibition of yeast transport mutant growth (AID 636; in the data active means inhibition above about 31%); details: absorbance 615 nm, about 18 h, stronger effect = higher value
# [8] = growth suppression of yeast trafficking mutant, preliminary HTS, modulators of trafficking downstream of Golgi apparatus project, 1536-format plate, OD 615 nm (AID 637); details: yeast transport mutant growth, absorbance 615 nm, 18 h; stronger effect = higher value
# [9] = H69AR cells + 2 uM doxorubicin, measured here: viability with 2 uM doxorubicin, stronger effect = lower value
# [10] = H69AR cells, compound alone cytotoxicity
# Receptor tyrosine-protein kinase erbB-2 (Homo sapiens), sequence (P04626 whole entry, looked up): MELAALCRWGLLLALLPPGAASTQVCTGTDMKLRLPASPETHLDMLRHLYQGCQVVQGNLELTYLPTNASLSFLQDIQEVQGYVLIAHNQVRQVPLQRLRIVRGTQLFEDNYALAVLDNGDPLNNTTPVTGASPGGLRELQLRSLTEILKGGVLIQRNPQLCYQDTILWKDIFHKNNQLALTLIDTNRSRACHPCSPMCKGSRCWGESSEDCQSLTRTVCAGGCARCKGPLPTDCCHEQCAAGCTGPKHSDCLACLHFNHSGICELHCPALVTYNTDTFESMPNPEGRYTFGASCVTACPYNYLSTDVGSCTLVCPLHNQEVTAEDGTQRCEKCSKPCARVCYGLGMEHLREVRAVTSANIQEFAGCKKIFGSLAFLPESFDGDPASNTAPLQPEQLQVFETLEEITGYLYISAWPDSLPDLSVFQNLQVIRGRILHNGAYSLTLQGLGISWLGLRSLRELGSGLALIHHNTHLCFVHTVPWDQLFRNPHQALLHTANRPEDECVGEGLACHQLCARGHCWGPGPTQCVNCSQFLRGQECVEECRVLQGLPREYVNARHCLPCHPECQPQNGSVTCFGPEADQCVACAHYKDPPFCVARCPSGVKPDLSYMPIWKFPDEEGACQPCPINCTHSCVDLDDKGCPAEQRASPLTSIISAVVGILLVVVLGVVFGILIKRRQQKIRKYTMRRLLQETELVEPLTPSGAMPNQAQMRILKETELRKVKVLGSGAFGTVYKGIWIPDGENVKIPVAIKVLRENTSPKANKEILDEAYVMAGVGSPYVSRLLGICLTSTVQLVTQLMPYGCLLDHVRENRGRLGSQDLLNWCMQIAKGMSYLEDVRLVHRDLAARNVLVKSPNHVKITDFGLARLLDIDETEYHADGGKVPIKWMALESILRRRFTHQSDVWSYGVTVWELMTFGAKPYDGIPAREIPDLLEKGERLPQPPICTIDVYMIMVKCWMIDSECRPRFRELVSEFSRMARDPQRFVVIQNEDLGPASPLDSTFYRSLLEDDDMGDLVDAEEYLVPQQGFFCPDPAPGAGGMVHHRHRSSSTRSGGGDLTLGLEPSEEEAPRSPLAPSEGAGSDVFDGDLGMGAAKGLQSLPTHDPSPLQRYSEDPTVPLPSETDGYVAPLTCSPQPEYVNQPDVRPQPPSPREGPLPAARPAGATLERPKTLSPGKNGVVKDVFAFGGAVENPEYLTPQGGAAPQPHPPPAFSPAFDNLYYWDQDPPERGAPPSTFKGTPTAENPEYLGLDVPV
SMILES,viability [1] [%],Her2 level [2],viability [3],viability [4],viability [5],differential viability (reversal) ([6]; H69AR cells + 2 uM doxorubicin),"viability [6, 9] [%]","viability [6, 10] [%]",inhibition [7],inhibition [8]
CCOC(=O)N1CCN(C(=O)c2cccn3c(=O)c4sccc4nc23)CC1,89.5,93.5% (inactive),89.5% (inactive),106% (inactive),90.8% (inactive),-12.8% (inactive),104,90.8,3.6% (inactive),-0.33% (inactive)
Cc1ccccc1-c1nc(CN2CCC(C(=O)NCCCN3CCCC3)CC2)c(C)o1,81.5,91.5% (inactive),81.5% (inactive),63% (inactive),98.2% (inactive),8.91% (inactive),89.3,98.2,1.32% (inactive),0.55% (inactive)
O=C(N1CCN(Cc2ccccc2)CC1)C12CC3CC(CC(C3)C1)C2,83,98% (inactive),83% (inactive),80.4% (inactive),83.4% (inactive),-5.52% (inactive),88.9,83.4,-5.54% (inactive),-0.67% (inactive)
C[C@H](NC(=O)NCc1cccs1)C(=O)O,104,98.5% (inactive),104% (inactive),111% (inactive),93.6% (inactive),0.105% (inactive),93.5,93.6,-3.87% (inactive),-4.43% (inactive)
COc1cccc(CNC(=O)C2CCN(C(=O)N(C)C)CC2)c1,97.5,118% (inactive),97.5% (inactive),90% (inactive),92.2% (inactive),0.06% (inactive),92.2,92.2,-0.64% (inactive),11.8% (inactive)
C1CCC2=NCCCN2CC1,122,87.5% (inactive),122% (inactive),100% (inactive),107% (inactive),8.22% (inactive),98.4,107,-7.33% (inactive),-1.9% (inactive)
Cc1ccc(CSC2=NCCN2C(=O)c2ccco2)cc1,95.5,98% (inactive),95.5% (inactive),92.8% (inactive),84.3% (inactive),2.8% (inactive),81.5,84.3,-3.85% (inactive),3.83% (inactive)
COCC(=O)N(c1ccc(C(C)C)cc1)C1C=CS(=O)(=O)C1 (stereo not given),93.5,80% (inactive),93.5% (inactive),78.9% (inactive),89.6% (inactive),0.84% (inactive),88.8,89.6,-3.08% (inactive),0.83% (inactive)
C=CCn1c(SCc2ccc(C#N)cc2)nnc1-c1cccc(Cl)c1,95.5,86% (inactive),95.5% (inactive),102% (inactive),80.2% (inactive),-3.84% (inactive),84,80.2,-2.21% (inactive),-0.17% (inactive)
O=S(=O)(c1cccs1)N1CCN(C/C=C/c2ccccc2)CC1,101,91.5% (inactive),101% (inactive),83.3% (inactive),82.9% (inactive),1.57% (inactive),81.4,82.9,-3.73% (inactive),2.1% (inactive)
COC(=O)n1c(=S)oc2cc(Cl)ccc21,102,102% (inactive),102% (inactive),62.7% (inactive),93.6% (inactive),3.97% (inactive),89.6,93.6,0.26% (inactive),25.6% (inactive)
CCOC(=O)c1cc2n(n1)C(C(F)(F)C(F)(F)F)CC(C)N2 (stereo not given),92,93.5% (inactive),92% (inactive),105% (inactive),97.3% (inactive),4.36% (inactive),93,97.3,-3.73% (inactive),-0.32% (inactive)
Cc1cccc2cc(CN(CCN3CCCC3)C(=O)NC3CCCCC3)c(=O)[nH]c12,83,78.5% (inactive),83% (inactive),76.5% (inactive),91% (inactive),-1.06% (inactive),92,91,-6.08% (inactive),-0.16% (inactive)
COC(=O)c1cc(=O)nc2sc(-c3cccs3)nn12,115,85% (inactive),115% (inactive),84% (inactive),93.4% (inactive),8.2% (inactive),85.2,93.4,-4.86% (inactive),5.24% (inactive)
